From PMC2948851 (European journal of pharmacology, 2010)
Marks after values point to notes of the source that are not given here.

Columns and labels:
Assay type in all cases: cell-based
[1] = target: human P2Y12 receptor S288P mutant (Homo sapiens, UniProt Q9H244, S288P); experiment: cAMP assay, CHO-K1 cells expressing S288P mutant P2Y12
[2] = target: human P2Y12 receptor Y109S mutant (Homo sapiens, UniProt Q9H244, Y109S); experiment: cAMP assay, CHO-K1 cells expressing Y109S mutant P2Y12
[3] = target: human P2Y12 receptor H253S mutant (Homo sapiens, UniProt Q9H244, H253S); experiment: cAMP assay, CHO-K1 cells expressing H253S mutant P2Y12
Sequence of human P2Y12 receptor H253S mutant (Q9H244 whole entry H253S): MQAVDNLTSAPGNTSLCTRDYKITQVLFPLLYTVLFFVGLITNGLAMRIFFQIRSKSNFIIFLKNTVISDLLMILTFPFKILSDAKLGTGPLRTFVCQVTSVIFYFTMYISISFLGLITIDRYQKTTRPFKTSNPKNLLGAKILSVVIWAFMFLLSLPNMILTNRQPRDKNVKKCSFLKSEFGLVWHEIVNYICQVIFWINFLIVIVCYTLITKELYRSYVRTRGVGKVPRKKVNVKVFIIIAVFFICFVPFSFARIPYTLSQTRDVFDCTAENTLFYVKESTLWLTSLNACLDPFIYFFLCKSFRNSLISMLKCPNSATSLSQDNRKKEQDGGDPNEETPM

[4] = target: human P2Y12 receptor R256T mutant (Homo sapiens, UniProt Q9H244, R256T); experiment: cAMP assay, CHO-K1 cells expressing R256T mutant P2Y12
Sequence of human P2Y12 receptor R256T mutant (Q9H244 whole entry R256T): as the sequence (Q9H244 whole entry H253S) above, with S253H, R256T counted along it

[5] = target: human P2Y12 receptor R265W mutant (Homo sapiens, UniProt Q9H244, R265W); experiment: cAMP assay, CHO-K1 cells expressing R265W mutant P2Y12
Sequence of human P2Y12 receptor R265W mutant (Q9H244 whole entry R265W): as the sequence (Q9H244 whole entry H253S) above, with S253H, R265W counted along it

[6] = target: human P2Y12 receptor F198P mutant (Homo sapiens, UniProt Q9H244, F198P); experiment: cAMP assay, CHO-K1 cells expressing F198P mutant P2Y12
Sequence of human P2Y12 receptor F198P mutant (Q9H244 whole entry F198P): as the sequence (Q9H244 whole entry H253S) above, with F198P, S253H counted along it

[7] = target: human P2Y12 receptor R256Q/R265W double mutant (Homo sapiens, UniProt Q9H244, R256Q/R265W); experiment: cAMP assay, CHO-K1 cells expressing R256Q/R265W double mutant P2Y12
Sequence of human P2Y12 receptor R256Q/R265W double mutant (Q9H244 whole entry R256Q/R265W): as the sequence (Q9H244 whole entry H253S) above, with S253H, R256Q, R265W counted along it

[8] = target: human P2Y12 receptor wild-type (Homo sapiens, UniProt Q9H244)
Sequence of human P2Y12 receptor wild-type (Q9H244 whole entry): as the sequence (Q9H244 whole entry H253S) above, with S253H counted along it
Summary of the method: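 CHO-K1 stably expressing N-terminally HA-tagged human P2Y12 (Ham's F-12, 10% FBS, 500 µg/ml hygromycin B); [3H]adenine-labelled overnight, 0.4 mM IBMX 10 min, then 20 µM forskolin with ADP (0.01–10 µM) and/or antagonist (0.001–1 µM, against 10 µM ADP) 5 min, 37°C. TCA stop; [3H]cAMP/([3H]ATP+[3H]cAMP) conversion, normalized to forskolin alone; IC50 calculated; mean ± S.E.M., n=3.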

[9] = target: human P2Y12 receptor F104S mutant (Homo sapiens, UniProt Q9H244, F104S); experiment: cAMP assay, CHO-K1 cells expressing F104S mutant P2Y12
Sequence of human P2Y12 receptor F104S mutant (Q9H244 whole entry F104S): as the sequence (Q9H244 whole entry H253S) above, with F104S, S253H counted along it

[10] = target: human P2Y12 receptor R256Q mutant (Homo sapiens, UniProt Q9H244, R256Q); experiment: cAMP assay, CHO-K1 cells expressing R256Q mutant P2Y12
Sequence of human P2Y12 receptor R256Q mutant (Q9H244 whole entry R256Q): as the sequence (Q9H244 whole entry H253S) above, with S253H, R256Q counted along it

[11] = CHO-K1, read-out: inhibition of cAMP at 10 μM ADP

Sequence of human P2Y12 receptor S288P mutant (Q9H244 whole entry S288P): as the sequence (Q9H244 whole entry H253S) above, with S253H, S288P counted along it
Sequence of human P2Y12 receptor Y109S mutant (Q9H244 whole entry Y109S): as the sequence (Q9H244 whole entry H253S) above, with Y109S, S253H counted along it

## Nc1ncnc2c1ncn2[C@@H]1O[C@H](COP(=O)(O)OP(=O)(O)O)[C@@H](O)[C@H]1O [ADP, Adenosine diphosphate]
[1]
  IC50: 40 ± 10 nM
[1]; S288P construct, CHO-K1, 20 μM forskolin, cAMP
  Max. inhibition by ADP (% of control): 68.89 ± 6.24 (3) % of control
[1]; S288P vs wild-type
  left shift of ADP concentration curve vs wild-type: about 4 fold
[2]
  IC50: 170 ± 90 nM
[2]; CHO-K1, read-out: cAMP inhibition at 10 μM ADP
  inhibition at 10 µM: ~20%
[2]; Y109S construct, CHO-K1, 20 μM forskolin, cAMP
  Max. inhibition by ADP (% of control): 31.96 ± 0.15 ^b (3) % of control
[3]
  IC50: 350 ± 210 nM
[3]; [11]
  inhibition at 10 µM: ~60%
[3]; H253S construct, CHO-K1, 20 μM forskolin, cAMP
  Max. inhibition by ADP (% of control): 62.21 ± 1.93 (3) % of control
[4]
  IC50: 290 ± 50 nM
[4]; R256T construct, CHO-K1, 20 μM forskolin, cAMP
  Max. inhibition by ADP (% of control): 79.53 ± 4.83 (3) % of control
[5]
  IC50: 450 ± 210 nM
[5]; [11]
  inhibition at 10 µM: ~60%
[5]; R265W construct, CHO-K1, 20 μM forskolin, cAMP
  Max. inhibition by ADP (% of control): 58.01 ± 3.08 ^a (3) % of control
[6]
  IC50: 150 ± 50 nM
[6]; CHO-K1, read-out: maximal inhibition of cAMP level at 10 μM ADP
  inhibition at 10 µM: ~40%
[6]; F198P construct, CHO-K1, 20 μM forskolin, cAMP
  Max. inhibition by ADP (% of control): 40.37 ± 10.64 ^b(3) % of control
[7]
  IC50: 6460 ± 190 nM
[7]; R256QR265W construct, CHO-K1, 20 μM forskolin, cAMP
  Max. inhibition by ADP (% of control): 56.68 ± 6.32 ^a (3) % of control
[8]
  IC50: 250 ± 40 nM
[8]; CHO-K1, read-out: cAMP inhibition at 10 μM ADP, wild-type, 10 μM ADP
  inhibition at 10 µM: ~85%
[8]; Wild-type construct, CHO-K1, 20 μM forskolin, cAMP
  Max. inhibition by ADP (% of control): 85.37 ± 2.14 (3) % of control
[9]
  IC50: 60 ± 10 nM
[9]; F104S construct, CHO-K1, 20 μM forskolin, cAMP
  Max. inhibition by ADP (% of control): 77.7 ± 1.12 (3) % of control
[9]; F104S vs wild-type
  increase of potency of activation by ADP vs wild-type: 5 fold
[10]
  IC50: 570 ± 30 nM
[10]; R256Q construct, CHO-K1, 20 μM forskolin, cAMP
  Max. inhibition by ADP (% of control): 75.32 ± 6.91 (3) % of control

## CSCCNc1nc(SCCC(F)(F)F)nc2c1ncn2[C@@H]1O[C@H](COP(=O)(O)OP(=O)(O)C(Cl)(Cl)P(=O)(O)O)[C@@H](O)[C@H]1O [AR-C69931MX]
[4]; R256T, 10 μM ADP
  AR-C69931MX concentration enough to block ADP (10 μM)-induced activation: 100 nM
[4]; R256T, in the presence of 10 μM ADP
  shift of AR-C69931MX concentration curve vs wild-type: significant left shift
[5]; R265W, 10 μM ADP
  AR-C69931MX concentration enough to block ADP-induced activation: 30 nM
[5]; R265W, in the presence of 10 μM ADP, compared to R256Q and R256T
  shift of AR-C69931MX concentration curve vs wild-type: even more leftward shift
[7]; R256QR265W, in the presence of 10 μM ADP
  shift of AR-C69931MX concentration curve vs wild-type: leftward shift
[8]; wild-type, 10 nM AR-C69931MX, 10 μM ADP
  antagonism effect of AR-C69931MX at 10 nM: did not occur
[8]; wild-type, 10 μM ADP
  AR-C69931MX concentration required to completely inhibit 10 μM ADP-induced inhibition of cAMP: 1 µM
[10]; R256Q, in the presence of 10 μM ADP
  shift of AR-C69931MX concentration curve vs wild-type: leftward shift
